Screening data: PubChem, several laboratories
MEKK3 PB1 HTS = raises or lowers MEK5 binding to the human MEKK3 PB1 domain | 290,000 compounds, 1.4% hits | Q99759 | AID 1529 | binding response (% of control), % at 10 µM | bead-based flow cytometry, Alexa488-MEK5 binding to MEKK3; actives lie on both sides; 0 = blocked by unlabeled MEK5, 100 = vehicle;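 active means binding response more than 3 SD above or below the average of its plate-row segment, actives on both sides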;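 further: Alexa488 bead fluorescence after subtracting the streptavidin-only scavenger bead signal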
Apaf-1 inh = human Apaf-1 inhibition; O14727; reconstituted apoptosome caspase-3 activity, DEVD-Rh110 fluorescence; AID 489030; inhibition, % at 20 µM; 330,000 compounds, 0.71% hits; active means inhibition of at least 40% at 20 µM;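 further: plate controls were DMSO wells for no effect and DEVD-CHO caspase inhibitor wells for full effect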
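Assay system: Apoptosome proteins | Medium: pH 7.5 Hepes buffer with CHAPS, BSA, DTT | Also added: Cytochrome c and DEVD-Rh110 substrate | Times: 30 min plus 50 min, RT | Detection: Rhodamine 110 fluorescence at Ex 480/Em 540 nm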
UCH37 inh = blocks the human deubiquitinase UCH37. Q9Y5K5. purified proteasome/UCH37, Ub-AMC cleavage fluorescence. inhibition, % (concentration not given with the values). 330,000 compounds, 0.33% hits;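 active means mean inhibition over replicate wells above about 20%, limit read from the data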;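 further: 0% = compound-free wells with enzyme and 100% = wells lacking proteasome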
Target sequence (Q9Y5K5 whole entry, looked up): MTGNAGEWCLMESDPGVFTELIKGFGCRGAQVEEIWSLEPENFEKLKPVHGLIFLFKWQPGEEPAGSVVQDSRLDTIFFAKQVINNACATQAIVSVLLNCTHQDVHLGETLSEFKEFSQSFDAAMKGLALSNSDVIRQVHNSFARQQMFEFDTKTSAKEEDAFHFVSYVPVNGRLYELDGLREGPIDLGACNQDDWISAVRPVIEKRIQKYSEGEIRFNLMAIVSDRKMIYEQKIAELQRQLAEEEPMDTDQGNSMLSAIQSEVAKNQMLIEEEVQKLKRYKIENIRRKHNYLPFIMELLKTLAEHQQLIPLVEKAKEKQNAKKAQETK
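Material: human UCH37 enzyme supplied as purified proteasome complex. Measure: % inhibition of Ub-AMC cleavage fluorescence. Medium: pH 7.4 Tris-HCl (50 mM) with ovalbumin, ATP-MgCl2, DTT. Times: 30 min preincubation with enzyme, 25 min cleavage at room temperature. Detection: AMC fluorescence intensity at 355/460 nm.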
UBC13 polyUb = human UBC13 polyubiquitination inhibition; P61088; UBC13 polyubiquitin chain formation, TR-FRET; inhibition, % at 20 µM; 330,000 compounds, 0.47% hits; in the data active means inhibition above about 45%, passing the limit was not always enough
Target sequence (P61088 whole entry, looked up): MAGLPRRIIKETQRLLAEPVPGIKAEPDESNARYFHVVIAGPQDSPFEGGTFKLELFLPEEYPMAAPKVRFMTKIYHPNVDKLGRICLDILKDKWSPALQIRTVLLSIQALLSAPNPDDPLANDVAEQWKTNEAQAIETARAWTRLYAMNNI
MEKK2 WT-MEK5 = raises or lowers MEK5 binding to wildtype human MEKK2 PB1 domain. Q9Y2U5. bead flow cytometry, Alexa488-MEK5 binding to MEKK2 WT; actives lie on both sides. binding response (% of control), % at 10 µM. 290,000 compounds, 1.1% hits. AID 1531; in the data active means binding response below about 67% or above about 130%
MEKK2mut PB1 HTS = signal of MEK5 binding to mutant human MEKK2 PB1 domain. percent response, % at 10 µM. 290,000 compounds, 0.35% hits. bead flow cytometry, Alexa488-MEK5 binding to MEKK2 mutant; in the data active means percent response above about 24%, passing the limit was not always enough
MEKK2wt confirm = raises or lowers MEK5 binding to wildtype human MEKK2, retest | AID 1892 | bead flow cytometry, Alexa488-MEK5 binding to MEKK2 WT; actives lie on both sides | binding response (% of control), % at 10 µM | shares compounds with MEKK3 PB1 HTS | 5,900 compounds, 2.4% hits; in the data active means binding response below about 16% or above about 210%; inactive means in between
MEKK2mut confirm = signal of MEK5 binding to mutant human MEKK2, retest; 5,900 compounds, 2% hits; percent response, % at 10 µM; bead flow cytometry, Alexa488-MEK5 binding to MEKK2 mutant; AID 1893; shares compounds with MEKK3 PB1 HTS; in the data active means percent response mostly above about 71%, no sharp cut-off; inactive means mostly below about 38%;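 further: higher means compound restores mutant binding toward wildtype level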
MEKK3-MEK5 inh = MEKK3-MEK5 PB1 inhibition, single concentration confirmation | shares compounds with MEKK3 PB1 HTS | bead flow cytometry, Alexa488-MEK5 binding to MEKK3; stronger effect = lower value | binding response (% of control), % at 10 µM | 5,900 compounds, 1.8% hits;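 active means binding response below 72% of control, or above a set upper limit, though filed actives all read lower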;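 further: 100% = DMSO only wells and 0% = binding blocked by excess unlabeled MEK5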
* hit, by the source's call; · = no result shown; [ ] = remark or other dose. Hits are enriched below; roughly 3% of the tested compounds scored in any of these assays.

SMILES	MEKK3 PB1 HTS	Apaf-1 inh	UCH37 inh	UBC13 polyUb	MEKK2 WT-MEK5	MEKK2mut PB1 HTS	MEKK2wt confirm	MEKK2mut confirm	MEKK3-MEK5 inh
Cc1c(NC(=O)c2cccc(NS(C)(=O)=O)c2)c(=O)n(-c2ccccc2)n1C	90.0	-26.5	-3.4	-0.3	92.0	-13.0	·	·	·
C1CCCCCC(NCCN2CCNCC2)CCCCC1	105.0	-3.4	5.3	2.0	158.0*	22.0	142.0	19.0	100.0
C(=N\N=C\c1cccs1)/c1cccs1	99.0	13.8	·	-3.6	100.0	2.0	·	·	·
COc1cc(/C=C2\SC(=O)N(CCN)C2=O)ccc1OS(=O)(=O)c1cc(C)ccc1C	97.0	·	6.6	·	178.0*	14.0	191.0	54.0	110.0
Cc1cccc(CSc2nc3c(c(=O)[nH]2)CCC3)c1	134.0*	-13.8	4.7	1.8	115.0	3.0	109.0	8.0	103.0
O=c1[nH]c(SCC2CCCCO2)nc2ccccc12 (centres undefined)	73.0*[inhibitor]	-10.3	2.6	4.7	93.0	-4.0	103.0	10.0	105.0
COc1ccc(-c2csc(Nc3ccc(C)cn3)n2)cc1OC	143.0*	-9.7	3.5	11.6	142.0	8.0	111.0	1.0	101.0
C#CCNC(=O)C1=C[C@H](c2csc3ccccc23)[C@@H](CCCO)[C@H](OCC)O1	99.0	-2.0	4.2	3.3	104.0	2.0	·	·	·
CCN(CC)CCCN(C(=O)c1ccc(Br)cc1)c1nc(-c2ccc(OC)cc2)cs1	100.0	26.8	3.9	25.5	176.0*	24.0*	152.0	21.0	78.0
Cc1ncoc1C(=O)NC1CCCc2c1cnn2-c1ccc(C(C)(C)C)cc1 (centres undefined)	99.0	19.5	1.9	-3.4	96.0	1.0	·	·	·
COc1ccc(C(CCNCc2ccc(OC)c(OC)c2)c2ccc(F)cc2)cc1 (centres undefined)	91.0	2.7	3.7	13.8	114.0	-10.0	·	·	·
Cc1cccc(-c2nc(NCCCN(C)C)c3ccccc3n2)c1	105.0	3.0	2.6	24.2	135.0*	13.0	112.0	7.0	102.0
CC1CCCN(CCOCCSc2ccccc2)C1 (centres undefined)	133.0*	2.9	0.9	-2.4	103.0	0.0	101.0	-11.0	95.0
C[C@H](CO)N1C[C@H](C)[C@@H](CN(C)Cc2ccc(Cl)c(Cl)c2)Oc2c(NC(=O)C3CC3)cccc2C1=O	·	32.0	3.7	13.6	·	·	·	·	·
C=CCc1cc(Cl)ccc1OCCCNCCO	104.0	-8.0	3.8	4.4	116.0	-6.0	·	·	·
Cc1ccc(-c2nsc(SCC(=O)NCC3CCCO3)n2)cc1 (centres undefined)	98.0	-2.7	-0.1	1.5	93.0	-9.0	·	·	·
COc1ccc(/C=C2\SC(=O)N(CCC(=O)Nc3ccccc3)C2=O)cc1OC	89.0	-10.3	-5.8	2.6	90.0	-2.0	·	·	·
C[C@H]1CN([C@@H](C)CO)C(=O)Cc2cc(NC(=O)CCC(F)(F)F)ccc2O[C@H]1CN(C)Cc1ccc(C(F)(F)F)cc1	·	25.4	-2.3	7.8	·	·	·	·	·
Cc1ccc(C2=NNC(=O)C(c3c[nH]c4ccccc34)C2)cc1 (centres undefined)	128.0*	12.3	-1.2	10.7	116.0	-1.0	106.0	2.0	102.0
CCn1c(=O)c2cc(C(=O)NCCC(C)C)sc2c2ccccc21	102.0	17.1	-13.1	13.5	101.0	0.0	·	·	·
CC(C)CCNC(=O)/C=C/c1ccc(Br)cc1	2.0*[inhibitor]	1.9	2.6	7.0	2.0*[inhibitor]	-15.0	93.0	-15.0	92.0
Cc1cc2cc(CNC(=O)c3ccc4c(c3)OCO4)ccc2n1C	65.0*[inhibitor]	12.4	3.8	6.8	-11.0*	-19.0	102.0	4.0	101.0
c1ccc2nc3ccccc3nc2c1	46.0*[inhibitor]	2.6	7.8	-12.3	68.0	1.0	103.0	7.0	105.0
O=C(CN1C(=O)CSCC1=O)Nc1ccc2c(c1)OCO2	136.0*	6.0	1.7	-7.0	103.0	0.0	100.0	2.0	104.0
Cc1cccc(Cc2c(C)nc3nc(SCC(=O)NCc4ccco4)nn3c2C)c1	126.0*	25.1	1.1	-6.7	122.0	7.0	102.0	-1.0	101.0
SMILES	MEKK3 PB1 HTS	Apaf-1 inh	UCH37 inh	UBC13 polyUb	MEKK2 WT-MEK5	MEKK2mut PB1 HTS	MEKK2wt confirm	MEKK2mut confirm	MEKK3-MEK5 inh
Cn1c(SCC(=O)N2CCN(S(=O)(=O)c3ccc(Cl)cc3)CC2)nc2ccccc21	133.0*	23.7	1.4	-3.5	129.0	8.0	102.0	6.0	103.0
CCCCNc1c(-c2ccc(OC)c(SC(C)CC)c2)nc2cnccn12 (centres undefined)	·	·	-77.9	·	·	·	·	·	·
Cc1cc2c(cc1C)NC(=O)CC(C(F)(F)C(F)(F)C(F)(F)F)=N2	95.0	15.6	4.0	3.1	97.0	-4.0	·	·	·
C/C(=N\NC(=S)Nc1cccc(C)c1)c1ccccc1	102.0	10.6	·	11.4	101.0	6.0	·	·	·
CCOc1ccccc1NC(=O)C(OC(=O)c1ccccc1)c1ccccc1 (centres undefined)	130.0*	22.3	4.2	39.7	106.0	1.0	95.0	-5.0	100.0
c1ccc2c(c1)cnc1ccccc12	37.0*[inhibitor]	-16.0	3.3	-4.3	33.0*[inhibitor]	-13.0	104.0	3.0	107.0
Cc1ccc(C=NN(C)C2=NS(=O)(=O)c3ccccc32)cc1	·	·	-111.6	·	·	·	·	·	·
O=C(NCC(F)(F)F)Nc1cccnc1	127.0*	-2.3	2.3	-5.7	121.0	22.0	105.0	1.0	101.0
O=C(Nc1ccncc1)c1ccc(Br)cc1	106.0	2.9	1.4	3.6	104.0	0.0	·	·	·
CNC[C@H](CC1CCCCC1)NC[C@H](CO)NCCc1cccc(C(F)(F)F)c1	104.0	9.9	·	37.7	152.0*	6.0	156.0	39.0	109.0
CN1CCN(S(=O)(=O)CC2(C)C3CCC2(C)C(=O)C3Br)CC1 (centres undefined)	86.0	-25.0	0.5	17.1	90.0	-18.0	·	·	·
CC(=O)Nc1c(C(=O)N2CCCCCC2)cnn1-c1ccccc1	81.0*[inhibitor]	-4.8	2.4	0.7	86.0	-11.0	105.0	-5.0	102.0
CN1C(=O)/C(=C/c2ccc(C(F)(F)F)cc2)Sc2ccc(C(=O)N3CCN(c4ccccn4)CC3)cc21	98.0	25.8	-1.4	-13.6	99.0	-1.0	·	·	·
